ChEMBL document CHEMBL1649405, “Structure-activity relationships study of 6-chloro-4-(2-chlorophenyl)-3-(2-hydroxyethyl) quinolin-2(1H)-one derivatives as novel non-nucleoside anti-hepatitis B virus agents” (Eur J Med Chem, 2011)
Activity calls are given as the source filed them. The calls are words filed in the database; no cut-off is given here.

How the values were obtained:
Hepatitis B virus [1] = test: Antiviral activity against Hepatitis B virus infected in human HepG2(2.2.15) cells assessed as inhibition of viral surface antigen secretion after 6 days by ELISA; format: functional, organism-based; details: HepG2 2.2.15, 144 h
Summary of the method: (§1)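 HepG 2.2.15 cells in DMEM with 10% FBS, 37 °C, 5% CO2. Treated for 6 days with refeeding every other day. Culture medium centrifuged at 6000 g to clear debris. HBeAg or HBsAg measured by quantitative ELISA on a microplate reader. IC50 = concentration giving 50% inhibition of secretion. Mean of two independent experiments.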

Hepatitis B virus [2] = test: Antiviral activity against Hepatitis B virus infected in human HepG2(2.2.15) cells assessed as inhibition of viral e antigen secretion after 6 days by ELISA; format: functional, organism-based; details: HepG2 2.2.15, 144 h; summary of the method: as §1
[3] = Cytotoxicity against human HepG2(2.2.15) cells; format: cell-based
Summary of the method: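 HepG 2.2.15 cells in DMEM with 10% FBS, 37 °C, 5% CO2. CC50 = concentration killing 50% of cells. Mean of two independent experiments.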

Hepatitis B virus [4] = test: Antiviral activity against Hepatitis B virus infected in human HepG2(2.2.15) cells assessed as inhibition of viral DNA replication after 6 days by PCR analysis; format: functional, organism-based
Summary of the method: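 HepG 2.2.15 cells in DMEM with 10% FBS, 5 mM L-glutamine, penicillin/streptomycin, 37 °C, 5% CO2; seeded 5 × 10^5 per well, medium changed every 2 days. Compound added after 6 days, refed every other day for 6 more days. HBV DNA by real-time PCR against a cloned HBV plasmid standard series. IC50 = 50% inhibition. Mean of two independent experiments.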

[5] = Selectivity index, ratio of CC50 for human HepG2(2.2.15) cells to IC50 for Hepatitis B virus infected in human HepG2(2.2.15) cells assessed as inhibition of viral surface antigen secretion; format: functional
Summary of the method: (§2)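 Ratio of CC50 in HepG 2.2.15 cells to the IC50 for HBeAg or HBsAg secretion. Both values come from ELISA and cytotoxicity runs on the same cell line. Each input is the mean of two independent experiments.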

[6] = Selectivity index, ratio of CC50 for human HepG2(2.2.15) cells to IC50 for Hepatitis B virus infected in human HepG2(2.2.15) cells assessed as inhibition of viral e antigen secretion; format: functional; summary of the method: as §2
[7] = Cytotoxicity against human HepG2(2.2.15) cells assessed as cell viability at 0.02 mM after 48 hrs by MTT assay; format: cell-based; details: read-out: Activity
[8] = Cytotoxicity against human HepG2(2.2.15) cells assessed as cell viability at 0.02 mM after 72 hrs by MTT assay; format: cell-based; details: read-out: Activity
Nucleic Acid [9] = test: Increase of core/pregenomic factor transcriptional activity in HBV infected in human HepG2(2.2.15) cells transfected with pGL3 at 0.02 mM by luciferase reporter gene assay relative to mock-treated control; format: cell-based; details: Hepatitis B virus
Summary of the method: (§3)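 HepG2 cells transfected with pGL3-based firefly luciferase constructs carrying HBV promoter or enhancer elements; pGL3 Basic as control, phRL-CMV Renilla as internal control. Treated with 0.02 mM; read by dual-luciferase assay. Fold activity = treated promoter activity / mock-treated activity. Triplicate samples.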

Nucleic Acid [10] = test: Inhibition of preS2 promoter transcriptional activity in human HepG2 cells transfected with pGL3 at 0.02 mM by luciferase reporter gene assay relative to mock-treated control; details: Hepatitis B virus
Nucleic Acid [11] = test: Increase of enhancer 2 transcriptional activity in HBV infected in human HepG2(2.2.15) cells transfected with pGL3 at 0.02 mM by luciferase reporter gene assay relative to mock-treated control; format: cell-based; details: Hepatitis B virus; summary of the method: as §3
Nucleic Acid [12] = test: Increase of enhancer 1 transcriptional activity in HBV infected in human HepG2(2.2.15) cells transfected with pGL3 at 0.02 mM by luciferase reporter gene assay relative to mock-treated control; format: cell-based; details: Hepatitis B virus; summary of the method: as §3
Nucleic Acid [13] = test: Increase of X promoter transcriptional activity in HBV infected in human HepG2(2.2.15) cells transfected with pGL3 at 0.02 mM by luciferase reporter gene assay relative to mock-treated control; format: cell-based; details: Hepatitis B virus; summary of the method: as §3
Nucleic Acid [14] = test: Increase of preS1 promoter transcriptional activity in HBV infected in human HepG2(2.2.15) cells transfected with pGL3 at 0.02 mM by luciferase reporter gene assay relative to mock-treated control; format: cell-based; details: Hepatitis B virus; summary of the method: as §3
[15] = Hepatitis B virus, HepG2 2.2.15, 144 h, read-out: IC50

Compound | IC50 (Hepatitis B virus [1]) | IC50 (Hepatitis B virus [2]) | IC50 (Hepatitis B virus [4]; hepg2 2.2.15) | IC50 (Hepatitis B virus [4]; [15]) | CC50 [3] | Selectivity Index [5] | Selectivity Index [6] | viability at 48 h, 20 µM [7] | viability at 72 h, 20 µM [8] | fold change (FC) (Nucleic Acid [9]) | inhibition (Nucleic Acid [10]) | fold change (FC) (Nucleic Acid [11]) | fold change (FC) (Nucleic Acid [12]) | fold change (FC) (Nucleic Acid [13]) | fold change (FC) (Nucleic Acid [14])
COc1ccccc1/C=C/C(=O)OCCc1c(-c2ccccc2Cl)c2cc(Cl)ccc2[nH]c1=O | 61 µM | 24 µM | Not Active | – | 770 µM | 13 | 32 | – | – | – | – | – | – | – | –
O=C(/C=C/c1cccc(F)c1)OCCc1c(-c2ccccc2Cl)c2cc(Cl)ccc2[nH]c1=O | 33 µM | 27 µM | – | 110 µM | > 1600 µM | >48 | >58 | – | – | – | – | – | – | – | –
COc1cccc(/C=C/C(=O)OCc2c(-c3ccccc3Cl)c3cc(Cl)ccc3[nH]c2=O)c1 | 11 µM | 18 µM | – | 160 µM | > 1800 µM | >170 | >100 | – | – | – | – | – | – | – | –
COc1cccc(/C=C/C(=O)OCCCc2c(-c3ccccc3Cl)c3cc(Cl)ccc3[nH]c2=O)c1 | 20 µM | 28 µM | Not Active | – | > 1100 µM | >55 | >39 | – | – | – | – | – | – | – | –
COc1ccc(/C=C/C(=O)OCCc2c(-c3ccccc3Cl)c3cc(Cl)ccc3[nH]c2=O)cc1OC | 21 µM | 57 µM | Not Active | – | > 1200 µM | >58 | >21 | – | – | – | – | – | – | – | –

The next lines start with results.

IC50 (Hepatitis B virus [1]) | IC50 (Hepatitis B virus [2]) | IC50 (Hepatitis B virus [4]; hepg2 2.2.15) | IC50 (Hepatitis B virus [4]; [15]) | Compound | CC50 [3] | Selectivity Index [5] | Selectivity Index [6] | viability at 48 h, 20 µM [7] | viability at 72 h, 20 µM [8] | fold change (FC) (Nucleic Acid [9]) | inhibition (Nucleic Acid [10]) | fold change (FC) (Nucleic Acid [11]) | fold change (FC) (Nucleic Acid [12]) | fold change (FC) (Nucleic Acid [13]) | fold change (FC) (Nucleic Acid [14])
10 µM | 26 µM | – | 45 µM | COc1cccc(/C=C/C(=O)OCCc2c(-c3ccccc3Cl)c3cc(Cl)ccc3[nH]c2=O)c1 | > 1300 µM | >135 | >51 | 95.2% | 80.4% | 4 | Active | 14 | 12 | 4 | 4
230 µM | 19 µM | Not Active | – | O=C(/C=C/c1ccc(C(F)(F)F)cc1)OCCc1c(-c2ccccc2Cl)c2cc(Cl)ccc2[nH]c1=O | > 1400 µM | >6.1 | >73 | – | – | – | – | – | – | – | –
490 µM | 48 µM | Not Active | – | COc1ccc(/C=C/C(=O)OCCc2c(-c3ccccc3Cl)c3cc(Cl)ccc3[nH]c2=O)cc1 | > 1200 µM | >2.5 | >25 | – | – | – | – | – | – | – | –
